# Results published in ChEMBL document CHEMBL4387722.
# pIC50: −log10 of the molar value.
# Legend:
# [1] = molecular target: T1, Phosphotyrosine protein phosphatase (Mycobacterium tuberculosis, UniProt A0A045ISB3); experiment: Inhibition of Mycobacterium tuberculosis His-tagged PtpB expressed in Escherichia coli Rosetta 2 (DE3) using pNPP as substrate after 30 mins by spectrophotometric method
# T1 sequence (A0A045ISB3 whole entry): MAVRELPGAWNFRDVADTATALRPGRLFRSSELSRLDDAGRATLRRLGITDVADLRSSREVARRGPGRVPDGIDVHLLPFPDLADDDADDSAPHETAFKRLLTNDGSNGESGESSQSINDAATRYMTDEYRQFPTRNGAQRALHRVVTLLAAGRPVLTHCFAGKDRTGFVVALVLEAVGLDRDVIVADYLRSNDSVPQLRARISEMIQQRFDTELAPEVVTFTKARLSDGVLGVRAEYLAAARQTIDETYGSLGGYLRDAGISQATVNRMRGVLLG
# [2] = molecular target: T2, Tyrosine-protein phosphatase non-receptor type 1 (Homo sapiens, UniProt P18031); experiment: Inhibition of human PTPN1 expressed in Escherichia coli Rosetta 2 (DE3) using pNPP as substrate after 45 mins by spectrophotometric method
# T2 sequence (P18031 whole entry): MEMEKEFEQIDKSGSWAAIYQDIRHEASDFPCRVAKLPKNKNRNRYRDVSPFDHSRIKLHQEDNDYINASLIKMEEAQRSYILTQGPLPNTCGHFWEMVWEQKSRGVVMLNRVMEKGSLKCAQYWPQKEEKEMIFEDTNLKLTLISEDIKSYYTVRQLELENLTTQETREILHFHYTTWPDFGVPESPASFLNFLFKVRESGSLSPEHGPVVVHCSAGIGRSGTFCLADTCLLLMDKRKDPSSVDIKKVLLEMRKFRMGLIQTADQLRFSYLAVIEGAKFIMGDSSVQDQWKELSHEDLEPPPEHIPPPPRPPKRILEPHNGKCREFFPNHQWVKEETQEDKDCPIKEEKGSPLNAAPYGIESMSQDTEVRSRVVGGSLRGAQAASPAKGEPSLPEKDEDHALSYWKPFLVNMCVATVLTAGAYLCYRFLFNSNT
# [3] = molecular target: T3, Tyrosine-protein phosphatase non-receptor type 2 (Homo sapiens, UniProt P17706); experiment: Inhibition of human PTPN2 expressed in Escherichia coli Rosetta 2 (DE3) using pNPP as substrate after 45 mins by spectrophotometric method
# T3 sequence (P17706 whole entry): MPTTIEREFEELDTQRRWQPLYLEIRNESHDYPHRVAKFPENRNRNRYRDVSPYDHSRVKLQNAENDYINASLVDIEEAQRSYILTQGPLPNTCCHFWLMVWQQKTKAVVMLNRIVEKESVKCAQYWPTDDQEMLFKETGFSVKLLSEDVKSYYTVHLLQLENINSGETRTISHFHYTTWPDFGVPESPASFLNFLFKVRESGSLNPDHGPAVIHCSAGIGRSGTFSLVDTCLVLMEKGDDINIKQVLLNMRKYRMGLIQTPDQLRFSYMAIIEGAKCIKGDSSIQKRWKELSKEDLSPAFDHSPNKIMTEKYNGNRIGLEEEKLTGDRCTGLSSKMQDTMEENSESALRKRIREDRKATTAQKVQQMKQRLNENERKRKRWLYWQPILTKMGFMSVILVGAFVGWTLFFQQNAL
# [4] = molecular target: T4, Tyrosine-protein phosphatase non-receptor type 5 (Homo sapiens, UniProt P54829); experiment: Inhibition of human PTPN5 expressed in Escherichia coli Rosetta 2 (DE3) using pNPP as substrate after 45 mins by spectrophotometric method
# T4 sequence (P54829 whole entry): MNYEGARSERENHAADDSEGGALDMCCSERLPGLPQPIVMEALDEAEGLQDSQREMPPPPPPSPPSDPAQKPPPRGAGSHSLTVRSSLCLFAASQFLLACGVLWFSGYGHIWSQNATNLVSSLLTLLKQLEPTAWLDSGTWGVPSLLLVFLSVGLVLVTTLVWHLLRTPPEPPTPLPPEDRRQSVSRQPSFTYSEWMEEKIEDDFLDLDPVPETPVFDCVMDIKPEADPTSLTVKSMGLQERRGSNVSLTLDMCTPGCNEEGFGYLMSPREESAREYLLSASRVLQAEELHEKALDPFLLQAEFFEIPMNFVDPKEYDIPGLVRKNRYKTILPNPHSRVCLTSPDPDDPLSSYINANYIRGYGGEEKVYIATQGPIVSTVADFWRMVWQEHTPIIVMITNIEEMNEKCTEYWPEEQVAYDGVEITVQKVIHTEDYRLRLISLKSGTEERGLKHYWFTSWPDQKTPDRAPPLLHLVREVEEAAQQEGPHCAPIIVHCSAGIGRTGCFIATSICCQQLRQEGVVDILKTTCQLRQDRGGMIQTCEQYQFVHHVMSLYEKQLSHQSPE
# [5] = tested on: Mycobacterium tuberculosis; experiment: Antitubercular activity against Mycobacterium tuberculosis H37Rv after 5 days at 200 uM relative to control; type: functional; details: 120 h
# How it was run: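 M. tuberculosis grown in liquid culture with compound at a fixed 200 μM for 5 days. Growth inhibition expressed as percent of control.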
# [6] = Inhibition of refolded rhodanese (unknown origin) preincubated with Escherichia coli GroEL/GroES for 60 mins by measuring rhodanese enzyme activity followed by compound addition by Fe(SCN)3 dye based spectrometric analysis; parameters: species or system Homo sapiens
# [7] = molecular target: T5, Malate dehydrogenase, mitochondrial (Sus scrofa, UniProt P00346); experiment: Inhibition of refolded pig heart mitochondrial MDH preincubated with Escherichia coli GroEL/GroES for 45 mins using sodium mesoxalate as substrate followed by compound addition and measured after 20 to 30 mins by spectrometric analysis
# T5 sequence (P00346 whole entry): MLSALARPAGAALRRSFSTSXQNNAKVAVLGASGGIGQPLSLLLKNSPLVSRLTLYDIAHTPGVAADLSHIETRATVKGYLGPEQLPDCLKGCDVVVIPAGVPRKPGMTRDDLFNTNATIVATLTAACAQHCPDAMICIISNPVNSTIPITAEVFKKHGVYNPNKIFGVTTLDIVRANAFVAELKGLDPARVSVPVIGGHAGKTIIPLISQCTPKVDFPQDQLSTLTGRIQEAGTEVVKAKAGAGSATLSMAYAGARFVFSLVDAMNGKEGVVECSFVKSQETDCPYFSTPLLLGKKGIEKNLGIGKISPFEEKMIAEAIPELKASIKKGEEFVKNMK
# E. coli GroEL/ES [8] = molecular target: T6, E. coli GroEL/ES (Escherichia coli, UniProt P0A6F5); experiment: Inhibition of Escherichia coli GroEL expressed in Escherichia coli DH5alpha/Escherichia coli GroES expressed in Escherichia coli BL21 (DE3) assessed as reduction in GroEL/GroES-mediated denatured rhodanese refolding by measuring rhodanese enzyme activity after 45 mins by Fe(SCN)3 dye based spectrometric analysis
# T6 sequence (P0A6F5 whole entry, looked up): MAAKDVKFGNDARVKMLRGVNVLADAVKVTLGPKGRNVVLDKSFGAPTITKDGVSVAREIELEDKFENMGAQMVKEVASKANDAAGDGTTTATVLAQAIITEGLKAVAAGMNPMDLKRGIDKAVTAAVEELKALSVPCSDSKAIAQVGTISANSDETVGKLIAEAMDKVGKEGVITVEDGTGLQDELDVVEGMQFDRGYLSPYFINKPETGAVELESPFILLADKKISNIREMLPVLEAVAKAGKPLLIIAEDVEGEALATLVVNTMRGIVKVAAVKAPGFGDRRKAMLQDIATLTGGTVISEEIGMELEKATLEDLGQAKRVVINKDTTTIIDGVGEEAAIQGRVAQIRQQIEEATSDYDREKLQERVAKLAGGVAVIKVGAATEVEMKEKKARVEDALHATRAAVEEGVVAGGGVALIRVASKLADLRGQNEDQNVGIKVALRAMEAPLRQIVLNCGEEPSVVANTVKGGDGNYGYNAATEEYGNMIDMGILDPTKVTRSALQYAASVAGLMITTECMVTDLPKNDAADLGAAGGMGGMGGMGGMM
# E. coli GroEL/ES [9] = molecular target: T6, E. coli GroEL/ES; experiment: Inhibition of Escherichia coli GroEL expressed in Escherichia coliDH5alpha/Escherichia coli GroES expressed in Escherichia coli BL21 (DE3) assessed as reduction in GroEL/GroES-mediated denatured pig heart mitochondrial MDH refolding by measuring MDH enzyme activity using sodium mesoxalate as substrate after 20 to 40 mins by spectrometric analysis
# HSP60/HSP10 = HSP60/HSP10 (Homo sapiens, UniProt P10809); experiment: Inhibition of human HSP60 expressed in Escherichia coli Rosetta 2(DE3)/human HSP10 expressed in Escherichia coli Rosetta 2(DE3) pLysS cells assessed as reduction in HSP60/HSP10-mediated denatured pig heart mitochondrial MDH refolding by measuring MDH enzyme activity using sodium mesoxalate as substrate after 40 to 60 mins by spectrometric analysis
# HSP60/HSP10, sequence (P10809 whole entry): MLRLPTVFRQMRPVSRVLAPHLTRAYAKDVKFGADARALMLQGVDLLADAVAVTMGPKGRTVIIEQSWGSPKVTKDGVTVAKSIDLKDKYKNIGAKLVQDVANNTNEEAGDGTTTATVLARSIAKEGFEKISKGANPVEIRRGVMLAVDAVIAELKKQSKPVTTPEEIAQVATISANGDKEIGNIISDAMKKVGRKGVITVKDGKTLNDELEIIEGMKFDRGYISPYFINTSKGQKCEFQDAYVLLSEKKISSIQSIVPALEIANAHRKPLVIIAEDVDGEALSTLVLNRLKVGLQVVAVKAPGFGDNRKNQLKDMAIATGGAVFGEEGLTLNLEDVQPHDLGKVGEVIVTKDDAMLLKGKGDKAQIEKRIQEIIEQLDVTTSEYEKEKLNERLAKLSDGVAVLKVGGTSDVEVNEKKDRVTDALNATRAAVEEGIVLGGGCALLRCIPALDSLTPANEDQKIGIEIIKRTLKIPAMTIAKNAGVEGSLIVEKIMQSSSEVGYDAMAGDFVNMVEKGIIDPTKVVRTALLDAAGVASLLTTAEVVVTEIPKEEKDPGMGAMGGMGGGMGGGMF
# HSP60/HSP10, sequence (P61604 whole entry, further chain): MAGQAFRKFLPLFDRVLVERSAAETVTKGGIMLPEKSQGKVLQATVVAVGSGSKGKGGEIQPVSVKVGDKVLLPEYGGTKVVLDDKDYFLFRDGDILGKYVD
# [10] = Cytotoxicity against human THLE3 cells assessed as reduction in cell viability after 48 hrs by Alamar blue assay; type: cell-based
# How it was run: (§1)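 Alamar Blue viability read-out. Human liver (THLE-3) and kidney (HEK 293) cells incubated with compound for 48 h. Tested in dose-response to derive CC50.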
# [11] = Cytotoxicity against human HEK293 cells assessed as reduction in cell viability after 48 hrs by Alamar blue assay; type: cell-based; how it was run: as §1
Compound,pIC50 [1],pIC50 [2],pIC50 [3],pIC50 [4],inhibition at 200 µM [5] [%],pIC50 [6],pIC50 [7],pIC50 (E. coli GroEL/ES [8]),pIC50 (E. coli GroEL/ES [9]),pIC50 (HSP60/HSP10),CC50 at 48 h [10] [µM],CC50 at 48 h [11] [µM]
COc1ccccc1S(=O)(=O)Nc1ccc2oc(-c3ccccc3)nc2c1,4.17,4.43,4.47,4.42,3,< 4.00,< 4.20,4.05,4.07,< 4.00,29,41
O=S(=O)(Nc1ccc(-c2nc3ccccc3o2)cc1)c1ccccc1F,4.07,4.26,4.10,4.15,8,< 4.00,< 4.20,3.74,< 4.00,< 4.00,> 100,> 100
O=S(=O)(Nc1ccc(-c2nc3ccccc3o2)cc1)c1ccc(Cl)cc1,4.34,4.37,4.38,4.44,7,< 4.00,< 4.20,3.82,< 4.00,4.21,81,> 100
O=S(=O)(Nc1ccc(-c2nc3ccccc3o2)cc1)c1ccc(Cl)c(C(F)(F)F)c1,4.54,4.55,4.55,4.47,18,< 4.00,< 4.20,4.17,4.64,4.92,81,69
O=S(=O)(Nc1ccc2oc(-c3ccccc3)nc2c1)c1ccccc1C(F)(F)F,4.24,4.36,4.26,4.43,45,< 4.00,< 4.20,3.79,4.04,< 4.00,59,80
O=S(=O)(Nc1ccc2oc(-c3ccccc3)nc2c1)c1ccc(Cl)cc1,4.25,4.36,4.46,4.59,0,< 4.00,< 4.20,3.83,< 4.00,< 4.00,40,65
O=S(=O)(Nc1ccc(-c2nc3ccccc3o2)cc1)c1ccccc1O,4.51,4.48,4.24,4.44,0,< 4.00,< 4.20,3.90,4.08,< 4.00,81,> 100
Cc1cccc(S(=O)(=O)Nc2ccc(-c3nc4ccccc4o3)cc2)c1,4.40,4.43,4.40,4.55,13,< 4.00,< 4.20,3.78,4.04,< 4.00,81,> 100
O=S(=O)(Nc1ccc2oc(-c3ccccc3)nc2c1)c1ccccc1Cl,4.30,4.40,4.38,4.46,13,< 4.00,< 4.20,3.99,4.05,< 4.00,43,73
O=S(=O)(Nc1ccc(-c2nc3ccccc3o2)cc1)c1ccc(Cl)c(Cl)c1,4.60,4.54,4.48,4.52,37,< 4.00,< 4.20,3.98,4.37,4.60,84,> 100
O=S(=O)(Nc1ccc2oc(-c3ccccc3)nc2c1)c1ccccc1F,4.10,4.23,4.16,4.36,12,< 4.00,< 4.20,3.77,< 4.00,< 4.00,53,72
O=S(=O)(Nc1ccc2oc(-c3ccccc3)nc2c1)c1ccc(Cl)c(Cl)c1,4.48,4.46,4.48,4.60,22,< 4.00,< 4.20,3.82,4.10,< 4.00,55,71
O=S(=O)(Nc1ccc2oc(-c3ccccc3)nc2c1)c1ccc(C(F)(F)F)cc1,4.59,4.44,4.36,4.57,0,< 4.00,< 4.20,3.80,4.19,< 4.00,49,74
O=S(=O)(Nc1ccc2oc(-c3ccccc3)nc2c1)c1cccc(C(F)(F)F)c1,4.11,4.08,4.12,4.35,41,< 4.00,< 4.20,3.74,4.02,< 4.00,58,> 100
